From ChEMBL document CHEMBL4184327, “Aromatic-Based Design of Highly Active and Noncalcemic Vitamin D Receptor Agonists” (J Med Chem, 2018)
Calls of active or inactive are those of the source. No cut-off for these calls is given here.

Legend:
SK-OV-3 = assay: Antiproliferative activity against 2D culture of human SKOV3 cells assessed as cell proliferation at 100 nM after 48 hrs by MTT assay; format: functional; settings: SK-OV-3, 48 h, read-out: Activity
Outline: (§1)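 MTT assay in 2D cultures; cells grown in DMEM with 10% FBS, penicillin/streptomycin, 2 mM L-glutamine at 37 °C in 5% CO2, then treated in charcoal-treated FCS medium for 48 h at 100 nM. Ethanol vehicle controls; proliferation expressed as percentage ± SD of vehicle-treated cells.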

[1] = target: T1, Vitamin D3 receptor (Homo sapiens) (UniProt P11473); assay: Displacement of fluormone from human full length VDR after 2 hrs by fluorescence polarization assay relative to 1,25D; settings: concentration not given here
T1 sequence (whole entry): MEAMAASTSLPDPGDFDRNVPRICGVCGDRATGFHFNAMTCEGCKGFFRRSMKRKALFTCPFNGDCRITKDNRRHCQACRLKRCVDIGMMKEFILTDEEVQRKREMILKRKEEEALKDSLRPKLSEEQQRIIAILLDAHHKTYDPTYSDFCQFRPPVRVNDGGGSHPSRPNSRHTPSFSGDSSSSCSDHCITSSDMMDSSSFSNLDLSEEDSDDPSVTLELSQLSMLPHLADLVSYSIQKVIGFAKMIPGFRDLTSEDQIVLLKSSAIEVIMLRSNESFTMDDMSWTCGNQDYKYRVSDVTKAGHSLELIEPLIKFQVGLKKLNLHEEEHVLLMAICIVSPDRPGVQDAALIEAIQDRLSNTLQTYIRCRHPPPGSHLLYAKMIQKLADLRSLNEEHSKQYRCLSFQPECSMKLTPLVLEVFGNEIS
Outline: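 Competitive fluorescence polarization VDR binding kit used per manufacturer conditions; compounds tested from 10^-11 to 10^-5 M. IC50 calculated from averaged measurements; activity also expressed as percentage with 1,25D set to 100%.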

Vitamin D3 receptor [2] = target: T2, Vitamin D3 receptor (Homo sapiens, UniProt P11473); assay: Agonist activity at VDR in human MCF7 cells assessed as increase in transcription of CYP24A1 gene after 24 hrs by luciferase reporter gene assay; format: cell-based
T2 sequence (P11473 whole entry): T1 sequence (whole entry)

[3] = Antiproliferative activity against 2D culture of human HaCaT cells assessed as cell proliferation at 100 nM after 48 hrs by MTT assay; format: cell-based; settings: HaCaT cells (2D culture), read-out: Activity; outline: as §1
Mus musculus [4] = assay: Hypercalcemic activity in CD1 mouse assessed as serum calcium levels at 0.3 ug/kg, ip administered every other day for 3 weeks measured on […] relative to 1,25D; format: ADME, organism-based; settings: in vivo, 0.0003 mg/kg, 504 h
Outline: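 Mice dosed every other day for 21 days at 0.3 µg/kg, n=5 per group, with vehicle controls; serum calcium reported as mean ± SD.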

HaCaT = assay: Induction of human HaCaT cell differentiation at 100 nM after 48 hrs; format: functional, cell-based
Outline: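 HaCaT keratinocytes treated with 100 nM for 48 hours in charcoal-treated FCS medium, ethanol vehicle control, and differentiation then assessed.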

[5] = target: T1, Vitamin D3 receptor (Homo sapiens); assay: Agonist activity at VDR in human MCF7 cells assessed as transcription of CYP24A1 gene after 24 hrs by luciferase reporter gene assay relative to 1,25D; format: cell-based
Outline: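 Cells transfected with 1 µg pCYP24A1-Luc plasmid (luciferase under a consensus VDRE from the 24-hydroxylase promoter); after 24 h medium replaced with compound at 10^-11 to 10^-6 M. Bioluminescence imaged and total photon counts quantified. EC50 from dose-response curves as concentration raising luciferase activity by 50%; ratio given as analogue EC50 relative to 1,25D.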

Vitamin D3 receptor [6] = target: T2, Vitamin D3 receptor; assay: Displacement of fluormone from human full length VDR after 2 hrs by fluorescence polarization assay
MCF7 [7] = assay: Antiproliferative activity against 2D culture of human MCF7 cells assessed as cell proliferation at 100 nM after 48 hrs by MTT assay; format: functional; settings: MCF7, 48 h, read-out: Activity; outline: as §1
MCF7 [8] = assay: Antiproliferative activity against 3D culture of human MCF7 cells assessed as cell proliferation at 100 nM after 5 days by DAPI staining-based phase contrast microscopic method; format: functional; settings: MCF7, 120 h, read-out: Activity
Outline: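 Three-dimensional MCF-7 cultures treated 5 days with 10^-7 M in charcoal-treated FCS medium; ethanol vehicle. Phase-contrast photographs taken, sphere diameters traced manually across each sphere and scored as relative units; proliferation given as percentage ± SD of vehicle-treated cells.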

PC-3 = assay: Antiproliferative activity against 2D culture of human PC3 cells assessed as cell proliferation at 100 nM after 48 hrs by MTT assay; format: functional; settings: PC-3, 48 h, read-out: Activity; outline: as §1
MDA-MB-436 [9] = assay: Cytotoxicity against 3D culture of cancer stem cells derived from human MDA-MB-436 cells assessed as decrease in growth of mammospheres at 100 nM after 5 days by DAPI staining-based phase contrast microscopic method; format: functional, cell-based
Outline: (§2)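 MDA-MB-436 cells enriched in cancer stem cells grown in a commercial 3D sphere assay per manufacturer's instructions; ethanol or compound (10^-8 or 10^-7 M) added for 5 days. Mammosphere number and diameter quantified from phase-contrast images by manual diameter tracing.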

MDA-MB-231 [10] = assay: Antitumor activity against luciferase expressing human MDA-MB-231 cells xenografted in SCID mouse assessed as tumor growth inhibition at 1 ug/kg, ip administered every other day measured every 7 days […] to day 28 post last dose; format: functional, organism-based
Outline: (§3)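 SCID mice given subcutaneous MDA-MB-231-luc cells; ten days later (treatment day 0) split into two groups, dosed i.p. at 1 µg/kg in sesame oil, controls sesame oil. Tumor growth followed by in vivo bioluminescence imaging (photon flux) every 7 days until day 28; survival followed to day 60.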

Mus musculus [11] = assay: Toxicity in CD1 mouse assessed as effect on liver at 0.5 to 5 ug/kg, ip administered every other day for 3 weeks measured on […] by hematoxylin and eosin staining-based assay; format: organism-based; settings: in vivo, 504 h
Mus musculus [12] = assay: Toxicity in CD1 mouse assessed as effect on kidney at 0.5 to 5 ug/kg, ip administered every other day for 3 weeks measured on […] by hematoxylin and eosin staining-based assay; format: organism-based; settings: in vivo, 504 h
MDA-MB-231 [13] = assay: Antitumor activity against luciferase expressing human MDA-MB-231 cells xenografted in SCID mouse assessed as increase in mouse survival at 1 ug/kg, ip administered every other day starting from day 10 post tumor implantation to day 60; format: functional, organism-based; outline: as §3
Mus musculus [14] = assay: Hypercalcemic activity in CD1 mouse serum at 0.5 to 5 ug/kg, ip administered every other day for 3 weeks measured on […]; format: ADME, organism-based; settings: in vivo, 504 h
Mus musculus [15] = assay: Toxicity in CD1 mouse assessed as body weight loss at 0.5 to 5 ug/kg, ip administered every other day for 3 weeks measured every week during compound dosing; format: organism-based; settings: in vivo, 504 h
MDA-MB-436 [16] = assay: Cytotoxicity against 3D culture of cancer stem cells derived from human MDA-MB-436 cells assessed as decrease in number of mammospheres at 100 nM after 5 days by DAPI staining-based phase contrast microscopic method; format: functional, cell-based; outline: as §2

SMILES	growth at 0.1 µM (SK-OV-3)	inhibition [1]	EC50 (Vitamin D3 receptor [2])	viability at 48 h, 0.1 µM [3]	Activity (Mus musculus [4])	Activity (HaCaT)	Activity [5]	IC50 (Vitamin D3 receptor [6])	growth at 0.1 µM (MCF7 [7])	growth at 0.1 µM (MCF7 [8])	growth at 0.1 µM (PC-3)	Activity (MDA-MB-436 [9])	TGI (MDA-MB-231 [10])	Activity (Mus musculus [11])	Activity (Mus musculus [12])	Activity (MDA-MB-231 [13])	Activity (Mus musculus [14])	Activity (Mus musculus [15])	Activity (MDA-MB-436 [16])
C=C1/C(=C\C=C(/CCCC)c2cccc(CCCCCC(C)(C)O)c2)C[C@@H](O)C[C@@H]1O	81%	12%	0.009 to 0.011 µM	71%	34%	Active	19%	0.01 to 0.018 µM	74%	84%	84%	–	–	–	–	–	–	–	–
C=C1/C(=C\C=C(/CCCCCCC)c2cccc(CCCCCC(C)(C)O)c2)C[C@@H](O)C[C@@H]1O	83%	7%	0.029 to 0.04 µM	71%	0%	Active	5%	0.0035 to 0.16 µM	69%	55%	79%	–	–	–	–	–	–	–	–
C=C1/C(=C\C=C2/CCC[C@]3(C)[C@@H]([C@H](C)CCCC(C)(C)O)CC[C@@H]23)C[C@@H](O)C[C@@H]1O [CALCITRIOL]	78%	–	–	69%	–	Active	–	–	66%	61%	77%	–	–	–	–	–	–	–	–
C=C1/C(=C\C=C(/CCC)c2cccc(CCCCCC(C)(C)O)c2)C[C@@H](O)C[C@@H]1O	82%	10%	0.0086 to 0.0099 µM	71%	41%	Active	21%	0.0056 to 0.055 µM	69%	74%	83%	–	–	–	–	–	–	–	–
C=C1/C(=C\C=C(/CCCCCC)c2cccc(CCCCCC(C)(C)O)c2)C[C@@H](O)C[C@@H]1O	76%	9%	0.01 to 0.013 µM	74%	0%	Active	17%	0.0083 to 0.04 µM	78%	79%	80%	–	–	–	–	–	–	–	–
C=C1/C(=C\C=C(/CC)c2cccc(CCCCCC(C)(C)O)c2)C[C@@H](O)C[C@@H]1O	78%	24%	0.0056 to 0.0062 µM	68%	0%	Active	33%	0.0045 to 0.011 µM	65%	69%	78%	Active	Active	Non-Toxic	Non-Toxic	Active	Non-Toxic	Non-Toxic	Active
